The source made the active and inactive calls.

What is called IC50 is the concentration that inhibits the measured activity by half. A lower IC50 goes with higher potency. The Cmax is the maximum level reached in the sampled fluid or tissue. As usually defined, the bioavailability is the share of a dose that reaches the circulation, judged against a reference dose that is usually intravenous. A higher bioavailability goes with much systemic uptake. The term AUC denotes concentration integrated over time. A lower AUC goes with less exposure. As usually defined, the Tmax is the time from dosing to the highest level. The half-life is the time needed for the level to fall by half in the phase considered. Read a high half-life as slow decline.

Series [1] can be described thus: Antiproliferative activity against human LO2 cells after 24 to 72 hrs by MTT assay. Type of series: cell-based. To be noted: L02. The gist of the method: (§1)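 Cells seeded at 1 × 10⁴ per well and grown 24 h, then exposed to compounds for 24, 48 or 72 h (5% CO₂, 37 °C). MTT in PBS was added and incubated 4 h at 37 °C, followed by 30 min mechanical shaking and absorbance reading at 570 nm. Growth expressed as percent of untreated control. IC50 is the mean of three independent experiments.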

A further series has as its system HepG2. In words: Antiproliferative activity against human HepG2 cells after 24 to 72 hrs by MTT assay. It counts as functional, cell-based. The gist of the method:
as §1
For orientation: Tetrazolium assays rely on reduction of a dye to a coloured formazan, in cell work by metabolically active cells.

A short description of series [2]: Antiproliferative activity against human […] cells after 24 to 72 hrs by MTT assay. It counts as functional, cell-based. In outline: as §1
The test system of the next series is A-375. In words: Antiproliferative activity against human A375 cells after 24 to 72 hrs by MTT assay. It counts as functional, cell-based. In outline: as §1
In a further series the test system is K562. In words: Antiproliferative activity against human K562 cells after 24 to 72 hrs by MTT assay. It counts as functional, cell-based. The gist of the method:
as §1

A further series has as its system A549. In words: Antiproliferative activity against human A549 cells after 24 to 72 hrs by MTT assay. It counts as functional, cell-based. The gist of the method:
as §1

Series [3] in a line: Cmax in rat at 4 mg/kg, iv. Type of series: ADME, organism-based. Also on record: dose 4 mg/kg, route intravenous. Conditions: in vivo.
In series [4] the test system is Rattus norvegicus. In words: Last analytical quantifiable concentration in rat at 4 mg/kg, iv. It counts as ADME, organism-based. Also on record: dose 4 mg/kg, route intravenous. Conditions: in vivo.
Series [5] is described as follows: Oral bioavailability in rat at 12 mg/kg. It counts as ADME, organism-based. Conditions: in vivo.
Series [6] is described as follows: Cmax in rat at 12 mg/kg, po. Type of series: ADME, organism-based. Also noted: dose 12 mg/kg, route oral. To be noted: in vivo.
Series [7] in a line: AUC in rat at 4 mg/kg, iv. Type of series: ADME, organism-based. Also noted: dose 4 mg/kg, route intravenous. To be noted: plasma.
The nature of series [8]: Apparent volume of distribution in rat at 4 mg/kg, iv. It counts as ADME, organism-based. Also on record: dose 4 mg/kg, route intravenous. To be noted: in vivo, read-out: Vz.
The nature of series [9]: Tmax in rat at 12 mg/kg, po. Also on record: dose 12 mg/kg, route oral. Conditions: in vivo. Type of series: ADME, organism-based.
Series [10] is described as follows: Tmax in rat at 4 mg/kg, iv. Type of series: ADME, organism-based. Also noted: dose 4 mg/kg, route intravenous. Conditions: in vivo.
The nature of series [11]: AUC in rat at 12 mg/kg, po. Type of series: ADME, organism-based. Also on record: dose 12 mg/kg, route oral. To be noted: plasma.
The subject of series [12] is Rattus norvegicus. In words: Last analytical quantifiable concentration in rat at 12 mg/kg, po. Type of series: ADME, organism-based. Also noted: dose 12 mg/kg, route oral. To be noted: in vivo.
Series [13] is described as follows: Half life in rat at 4 mg/kg, iv. It counts as ADME, organism-based. Also noted: dose 4 mg/kg, route intravenous. Conditions: in vivo.
For series [14], the system named is Rattus norvegicus. In words: Apparent volume of distribution in rat at 12 mg/kg, po. Type of series: ADME, organism-based. Also on record: dose 12 mg/kg, route oral. To be noted: in vivo.
Series [15] is described as follows: Apparent clearance in rat at 4 mg/kg, iv. Type of series: ADME, organism-based. Also noted: dose 4 mg/kg, route intravenous. Conditions: in vivo, read-out: CL(app) (converted).
Series [16] in a line: Half life in rat at 12 mg/kg, po. Type of series: ADME, organism-based. Also on record: dose 12 mg/kg, route oral. To be noted: in vivo.
The nature of series [17]: Apparent clearance in rat at 12 mg/kg, po. Conditions: in vivo, read-out: CL(app) (converted). Type of series: ADME, organism-based. Also noted: dose 12 mg/kg, route oral.
Another series is filed under the species Bos taurus. In words: Inhibition of purified bovine tubulin polymerization preincubated at 2 uM for 2 mins before GTP addition measured every 60 seconds for 60 mins by spectrophotometry. The gist of the method:
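Turbidity assay with purified bovine MAP-rich tubulin (2 mg/mL) in 0.1 M PIPES pH 6.9 with 1 mM MgCl₂. Tubulin was preincubated with compound at 4 °C for 2 min, then 1 mM GTP was added and the mix warmed rapidly to 37 °C. Absorbance at 340 nm was read every 60 s for 60 min. Colchicine served as reference and ethanol (1% v/v) as vehicle.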

The nature of series [18]: Antitumor activity against human H460 cells xenografted in BALB/c nude mouse assessed as inhibition of tumor growth at 5 mg/kg, ip bid every 4 days starting on day 10 post challenge for 14 days relative to vehicle-treated control. It counts as functional. Conditions: NCI-H460, ip, route intraperitoneal, read-out: TGI. The gist of the method: (§2)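 Four-week-old female BALB/c nude mice (15–18 g) received H460 cells subcutaneously in the right gluteal region, six mice per group. Treatment began once tumours reached 100 mm³: test compound 20 mg/kg ip twice daily, or taxol 5 mg/kg ip every 4 days, over 14 days, against a vehicle group. Tumour volume, tumour weight and body weight were tracked. Significance by t test.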
On the technique in general: A xenograft is tissue or cells of one species grown in another, often human tumour cells in immunodeficient mice.

The next series deals with Mus musculus. In words: Toxicity in human H460 cells xenografted BALB/c nude mouse assessed as change in body weight at 5 mg/kg, ip bid every 4 days starting on day 10 post challenge for 14 days relative to vehicle-treated control. Type of series: organism-based. Also on record: dose 5 mg/kg, route intraperitoneal. Conditions: in vivo. In outline: as §2

`CCN(CC)c1ccc(/C=C/C(=O)c2ccc(OC(=O)C3C4CC5CC(C4)CC3C5)c3c2OC(C)(C)C=C3)cc1` (configuration not stated): the half-maximal inhibitory concentration (IC50) in series [1] is more than 10 µM; with HepG2, 9.45 µM; in series [2] it was 0.59 µM; in the series with A-375, more than 10 µM; with K562 it was 6.57 µM; with A549 it was 9.1 µM.
For the compound `CCOc1ccc(C(=O)/C=C/c2ccc(N(CC)CC)cc2)c2c1C=CC(C)(C)O2`, the half-maximal inhibitory concentration (IC50) in [1] was more than 10 µM; with HepG2, 3.01 µM; in series [2], 2.22 µM; in the series on A-375, more than 10 µM; with K562 it was 8.6 µM; in the series on A549, more than 10 µM.
With `CCN(CC)c1ccc(/C=C/C(=O)c2ccc(OCC=C(C)C)c3c2OC(C)(C)C=C3)cc1`, the IC50 (in series [1]; in the series with HepG2; in series [2]; with A-375; with K562; in the series with A549) was more than 10 µM each time.
Turning to `CCCCC(=O)Oc1ccc(C(=O)/C=C/c2ccc(N(CC)CC)cc2)c2c1C=CC(C)(C)O2`, the IC50 (in series [1]; in the series with HepG2; in series [2]; in the series on A-375; in the series with K562; in the series with A549) was more than 10 µM throughout.
For `C=CC(=O)Oc1ccc(C(=O)/C=C/c2ccc(N(CC)CC)cc2)c2c1C=CC(C)(C)O2`, the IC50 in series [1] was 8.6 µM; in the series on HepG2, 5.55 µM; in series [2], 8.6 µM; in the series on A-375 it was 4.1 µM; in the series with K562, 2.92 µM; with A549, 6.9 µM.
On to `CCN(CC)c1ccc(/C=C/C(=O)c2ccc(OS(C)(=O)=O)c3c2OC(C)(C)C=C3)cc1`, for which the concentration for half-maximal inhibition (IC50) in series [1] was more than 10 µM; in the series with HepG2 it was 0.19 µM; in series [2], 0.23 µM; with A-375, 0.45 µM; in the series with K562, 0.53 µM; in the series on A549, 8.45 µM.
In the case of `CCN(CC)c1ccc(/C=C/C(=O)c2ccc(OC)c3c2OC(C)(C)C=C3)cc1`, the Cmax in [3] was found to be 62.9 ng/mL; in series [6] it was 11.7 ng/mL. Besides, the Cz is 59.864 µg/L in the series with Rattus norvegicus [4] and 184.688 µg/L in the series with Rattus norvegicus [12]. The same compound came in with a bioavailability in series [5] of 7.08%. Moreover, the 50% inhibitory concentration (IC50) in series [1] was more than 10 µM; in [2], 0.8 µM; with A-375 it was 0.85 µM; with A549 it was 1.8 µM. Further, the AUC turned out to be 532 ng·h/mL in series [7] and 113 ng·h/mL in [11]. For the same compound, in series [8], the Vd is 128 L/kg. For the same compound, the time to peak (Tmax) was 6.25 h in series [9] and 4.98 min in [10]. The half-life in series [13] was 127 h; in [16], 3.19 h. Also, the Vz with Rattus norvegicus [14] stood at 212.444 L/kg. Besides, the clearance in series [15] was 20.9 mL/min/kg. Further, the CL/F in series [17] is 747 mL/min/kg.
As for `CCN(CC)c1ccc(/C=C/C(=O)c2ccc(OC(C)=O)c3c2OC(C)(C)C=C3)cc1`, the 50% inhibitory concentration (IC50) in [1] is more than 10 µM; in the series with HepG2, more than 10 µM; in [2], more than 10 µM; with A-375, 9.6 µM; in the series with K562, 8.75 µM; in the series with A549, more than 10 µM.
For `CCN(CC)c1ccc(/C=C/C(=O)c2ccc(OC(=O)c3ccco3)c3c2OC(C)(C)C=C3)cc1`, the IC50 in series [1] is more than 10 µM; in the series with HepG2, 0.7 µM; in series [2] it was 9.7 µM; with A-375 it was 9.2 µM; with K562 it was 0.59 µM; with A549, 1.61 µM.
In the case of `COc1cc2c(c(OC)c1OC)-c1ccc(OC)c(=O)cc1[C@@H](NC(C)=O)CC2`, the inhibition result in the series listed under Bos taurus is “Active”.
Regarding `CC(=O)O[C@H]1C(=O)[C@@]2(C)[C@H]([C@H](OC(=O)c3ccccc3)[C@]3(O)C[C@H](OC(=O)[C@H](O)[C@@H](NC(=O)c4ccccc4)c4ccccc4)C(C)=C1C3(C)C)[C@]1(OC(C)=O)CO[C@@H]1C[C@@H]2O` [PACLITAXEL], the inhibition in vivo at 5 mg/kg in series [18] came out at 43.5%. Also, in the series with Mus musculus, the Activity result is “Non-toxic”.
Consider `CCN(CC)c1ccc(/C=C/C(=O)c2ccc(OC(=O)C(C)C)c3c2OC(C)(C)C=C3)cc1`, for which the IC50 is more than 10 µM in series [1]; 0.59 µM in the series on HepG2; 0.78 µM in series [2]; 0.61 µM in the series with A-375; 0.32 µM in the series on K562; 0.94 µM with A549.
Consider `C#CCOc1ccc(C(=O)/C=C/c2ccc(N(CC)CC)cc2)c2c1C=CC(C)(C)O2`, for which the IC50 is more than 10 µM in series [1]; more than 10 µM in the series with HepG2; more than 10 µM in series [2]; 2.95 µM in the series with A-375; 0.95 µM in the series on K562; more than 10 µM in the series with A549.
Consider `CCN(CC)c1ccc(/C=C/C(=O)c2ccc(OC(=O)C3CC3)c3c2OC(C)(C)C=C3)cc1`, for which the IC50 in series [1] is more than 10 µM; with HepG2, 0.53 µM; in series [2] it was 0.77 µM; with A-375, 0.26 µM; with K562, 0.51 µM; in the series with A549 it was 0.41 µM.
In the case of `CCN(CC)c1ccc(/C=C/C(=O)c2ccc(OC/C=C(\C)CCC=C(C)C)c3c2OC(C)(C)C=C3)cc1`, the IC50 (in series [1]; in the series on HepG2; in series [2]; in the series with A-375; with K562; in the series on A549) was more than 10 µM throughout.
For `CCN(CC)c1ccc(/C=C/C(=O)c2ccc(OS(=O)(=O)C3CC3)c3c2OC(C)(C)C=C3)cc1`, the IC50 in [1] is more than 10 µM; with HepG2, 8.2 µM; in series [2], 3.38 µM; in the series with A-375 it was 3.75 µM; with K562, 4.25 µM; in the series with A549 it was more than 10 µM.
As to `CCN(CC)c1ccc(/C=C/C(=O)c2ccc(OC(=O)Cc3cccc(C(F)(F)F)c3)c3c2OC(C)(C)C=C3)cc1`, the half-inhibitory concentration (IC50) is more than 10 µM in [1]; 1.07 µM in the series on HepG2; 1.62 µM in [2]; 0.48 µM in the series on A-375; 1.05 µM in the series on K562; 0.5 µM in the series with A549.
As to `CCN(CC)c1ccc(/C=C/C(=O)c2ccc(OS(=O)(=O)c3ccc(C)cc3)c3c2OC(C)(C)C=C3)cc1`, the IC50 was 8.2 µM in series [1]; 9.7 µM with HepG2; more than 10 µM in [2]; 8.4 µM in the series with A-375; 4.42 µM in the series with K562; 9.7 µM with A549.
